Results on 16 compounds are retold here after ChEMBL document CHEMBL1128487, “Reduced-size antagonists of luteinizing hormone-releasing hormone active in vitro” (1995).

Test [1] deals with Rattus norvegicus. The test is described as follows: In vivo anti-ovulatory activity (AOA) against LHRH was determined at a dose of 10 ug in 6 rats. Type of test: functional. The gist of the method: (§1)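 Female 4-day cycling rats received a single subcutaneous injection of analog in corn oil between 12 and 12:30 p.m. Ova were counted on estrus. Activity is given as the number of ovulating rats over the total rats at each dose.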

Test [2] relates to Rattus norvegicus. Kind of test: In vivo anti-ovulatory activity (AOA) against LHRH was determined at a dose of 100 ug in 6 rats. Type of test: functional. Summed up:
as §1

For test [3], the system named is Rattus norvegicus. Kind of test: In vivo anti-ovulatory activity (AOA) against LHRH was determined at a dose of 1000 ug in 6 rats. The format is functional. The gist of the method: as §1
In test [4] the target is T1, Gonadotropin-releasing hormone receptor (Rattus norvegicus) (UniProt P30969).
T1 sequence (whole entry): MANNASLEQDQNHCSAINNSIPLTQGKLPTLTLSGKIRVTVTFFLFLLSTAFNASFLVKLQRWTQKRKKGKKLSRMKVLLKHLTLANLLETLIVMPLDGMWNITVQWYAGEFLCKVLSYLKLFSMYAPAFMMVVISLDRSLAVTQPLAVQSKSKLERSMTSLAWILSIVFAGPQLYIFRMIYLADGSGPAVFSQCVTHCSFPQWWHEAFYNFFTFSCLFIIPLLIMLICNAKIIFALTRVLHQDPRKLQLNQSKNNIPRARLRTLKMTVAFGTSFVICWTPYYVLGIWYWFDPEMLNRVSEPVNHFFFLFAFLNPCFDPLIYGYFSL
The test is described as follows: In vitro antagonistic activity against LH release in rat pituitary cells for control. The format is functional, cell-based. The settings on record: Pituitary gland cell. The gist of the method: (§2)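 Anterior pituitaries from female Sprague-Dawley rats (240-260 g, 18 rats) were minced and dispersed in Gey's solution with trypsin, DNase I and LBBI. Cells were plated in DMEM with 0.45% glucose, 25 mM HEPES, serum, T and 100 nM dexamethasone at about 3.0 × 10^5 cells/mL and cultured 4 days at 37 °C in 8% CO2. Cells were then exposed to antagonist plus 1 ng LHRH in Gey's solution with 0.3% glucose for 2 h. LH in the medium was measured by RIA as ng/mL of RP-3.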

Test [5] concerns the target T1, Gonadotropin-releasing hormone receptor (Rattus norvegicus). The test is described as follows: In vitro inhibition of LH release was determined in rat pituitary cells at a dose of 0.03 ug of analogue and 1 ng of LHRH. The format is functional, cell-based. The conditions noted are these: Pituitary gland cell. The gist of the method:
as §2

Test [6] shares this target. Kind of test: In vitro inhibition of LH release was determined in rat pituitary cells at a dose of 0.1 ug of analogue and 1 ng of LHRH. The format is functional, cell-based. The conditions noted are these: Pituitary gland cell. Summed up: as §2
Test [7] shares this target. The test is described as follows: In vitro inhibition of LH release was determined in rat pituitary cells at a dose of 0.3 ug of analogue and 1 ng of LHRH. The settings on record: Pituitary gland cell. Type of test: functional, cell-based. Summed up:
as §2

The species named for test [8] is Rattus norvegicus. The test is described as follows: In vitro inhibition of LH release in rat pituitary cells at a dose of 1 ng LHRH in absence of the compound. The format is functional, Pituitary gland cell. Further details: unit: ng/mL. Summed up: as §2
The target of test [9] is T1, Gonadotropin-releasing hormone receptor (Rattus norvegicus). Kind of test: In vitro inhibition of LH release in rat pituitary cells at a dose of 1 ug of analogue and 1 ng of LHRH. The format is functional, cell-based. The conditions noted are these: Pituitary gland cell. Summed up: as §2
Test [10] shares this target. The test is described as follows: In vitro inhibition of LH release was determined in rat pituitary cells at a dose of 10 ug of analogue and 1 ng of LHRH. The format is functional, cell-based. The conditions noted are these: Pituitary gland cell. The gist of the method: as §2
The target is the same in test [11]. The test is described as follows: In vitro inhibition of LH release was determined in rat pituitary cells at a dose of 100 ug of analogue and 1 ng of LHRH. The conditions noted are these: Pituitary gland cell. The format is functional, cell-based. The gist of the method: as §2
Test [12] has the same target. The test is described as follows: In vitro inhibition of LH release determined in rat pituitary cells at a dose of 3 ug of analogue and 1 ng of LHRH. The format is functional, cell-based. The conditions noted are these: Pituitary gland cell. Summed up:
as §2

Test [13] shares this target. Kind of test: In vitro inhibition of LH release was determined in rat pituitary cells at a dose of 30 ug of analogue and 1 ng of LHRH. The conditions noted are these: Pituitary gland cell. Type of test: functional, cell-based. Summed up:
as §2

The subject of test [14] is Rattus norvegicus. The test is described as follows: In vivo anti-ovulatory activity (AOA) against LHRH was determined at a dose of 1 ug in 6 rats. Type of test: functional. The gist of the method: as §1

Square brackets hold non-standard residues; d marks the D form. Peptide text beside a SMILES is read from it. * marks the point of attachment. ξ: configuration not given here. 2Nal = N[C@@H](Cc1ccc2ccccc2c1)C(=O)O; ξLys(iPr) = CC(C)NCCCCC(N)C(=O)O; Picolinoyl = O=C(c1ccccn1)*; ξR = N=C(N)NCCCC(N)C(=O)O

For the compound `CC(=O)N[C@H](Cc1ccc2ccccc2c1)C(=O)N[C@H](Cc1cccnc1)C(=O)N[C@@H](CO)C(=O)N[C@@H](Cc1ccc(O)cc1)C(=O)N[C@H](Cc1ccc2ccccc2c1)C(=O)N[C@@H](CC(C)C)C(=O)N[C@@H](CCCN=C(N)N)C(=O)N1CCC[C@H]1C(=O)N[C@H](C)C(N)=O`, the AOA in the test on Rattus norvegicus [1] came to 6; in the test with Rattus norvegicus [2], 6; in the test on Rattus norvegicus [3], 4. Also, the Activity in test [4] turned out to be 3.8; in [5], 28; in [6], 14; in [7] it was 6; in the test filed under Rattus norvegicus [8] it was 149; in test [9], 3.

As to `CC(=O)N[C@@H](Cc1ccc2ccccc2c1)C(=O)N[C@@H](CCCN=C(N)N)C(=O)N[C@@H](C)C(N)=O`, the Activity in test [4] is 3.5; in the test listed under Rattus norvegicus [8], 153; in test [10], 101; in test [11], 69; in test [12], 145; in [13], 66. Besides, in test [9], the Activity was found to be 151.

Take `CC(=O)N[C@@H](Cc1ccc2ccccc2c1)C(=O)N[C@@H](CCCCNC(=O)c1ccccn1)C(=O)N1CCC[C@H]1C(N)=O`: the Activity in [4] is 3.1; in the test listed under Rattus norvegicus [8] it was 145; in test [10], 129; in test [11], 71; in test [12], 139; in [13] it was 113. This compound came in with an Activity in test [9] of 145.

Take `CC(=O)N[C@@H](Cc1ccc2ccccc2c1)C(=O)N[C@@H](C)C(N)=O` (Ac-[2Nal]-Ala-NH2): the Activity in test [4] stood at 3.5; in the test listed under Rattus norvegicus [8] it was 153; in test [10], 124; in [11], 16; in test [12], 153; in [13], 88. The compound further displayed an Activity in [9] of 148.

For `CCNC(=O)[C@@H]1CCCN1C(=O)[C@H](Cc1ccc2ccccc2c1)NC(C)=O` (Ac-[2Nal]-Pro-NHEt), the Activity in [4] came out at 3.1; in the test listed under Rattus norvegicus [8], 145; in test [10], 101; in test [11], 14; in [12], 141; in [13], 59. The compound also yielded an Activity in test [9] of 135.

Turning to `CC(=O)N[C@@H](Cc1ccc2ccccc2c1)C(=O)N[C@@H](CCCCNC(=O)c1ccccn1)C(=O)NC(CCCCNC(C)C)C(=O)N1CCC[C@H]1C(N)=O` (some centres not stated) (Ac-[2Nal]K(Picolinoyl)[ξLys(iPr)]P-NH2), the Activity in [4] came out at 3.5; in the test listed under Rattus norvegicus [8], 153; in test [10], 144; in test [11], 118; in test [12], 150; in test [13], 128. This compound registered an Activity in [9] of 186.

Take `CC(=O)N[C@@H](Cc1ccc2ccccc2c1)C(=O)N[C@@H](CCCCNC(=O)c1ccccn1)C(=O)NC(CCCN=C(N)N)C(=O)N1CCC[C@H]1C(N)=O` (some centres not stated) (Ac-[2Nal]K(Picolinoyl)[ξR]P-NH2): the Activity stood at 3.5 in test [4]; 153 in the test listed under Rattus norvegicus [8]; 132 in [10]; 63 in test [11]; 145 in test [12]; 136 in test [13]. The compound further came in with an Activity in test [9] of 148.

With `CC(=O)N[C@@H](Cc1ccc2ccccc2c1)C(=O)N[C@@H](CC(C)C)C(=O)N[C@@H](CCCN=C(N)N)C(=O)N[C@@H](C)C(N)=O` (Ac-[2Nal]LRA-NH2), the Activity stood at 3.5 in test [4]; 155 in the test listed under Rattus norvegicus [8]; 116 in [10]; 49 in test [11]; 136 in test [12]; 87 in test [13]. The same compound displayed an Activity in test [9] of 145.

In the case of `CCNC(=O)[C@@H]1CCCN1C(=O)[C@H](CCCN=C(N)N)NC(=O)[C@H](CC(C)C)NC(=O)[C@H](Cc1ccc2ccccc2c1)NC(C)=O` (Ac-[2Nal]LRP-NHEt), the Activity in test [4] was determined as 3.1; in the test listed under Rattus norvegicus [8] it was 145; in test [10], 88; in test [11], 9; in test [12], 120; in [13], 25. In test [9], the Activity came to 148.

With `CC(=O)N[C@@H](Cc1ccc2ccccc2c1)C(=O)N[C@@H](Cc1ccc(O)cc1)C(=O)N[C@@H](Cc1ccc2ccccc2c1)C(=O)N[C@@H](CCCN=C(N)N)C(=O)N[C@@H](C)C(N)=O` (Ac-[2Nal]Y[2Nal]RA-NH2), the Activity in test [4] worked out at 2.3; in the test listed under Rattus norvegicus [8], 156; in test [10] it was 121; in test [11], 21; in test [12], 135; in test [13], 66. The compound further showed an Activity in test [9] of 142.

Turning to `CCNC(=O)[C@@H]1CCCN1C(=O)[C@H](CCCN=C(N)N)NC(=O)[C@H](CC(C)C)NC(=O)[C@H](Cc1ccc2ccccc2c1)NC(=O)[C@H](Cc1ccc2ccccc2c1)NC(C)=O` (Ac-[2Nal][2Nal]LRP-NHEt), the Activity was found to be 2.3 in test [4]; 156 in the test filed under Rattus norvegicus [8]; 147 in test [10]; 98 in test [11]; 158 in [12]; 122 in [13]. This compound also yielded an Activity in test [9] of 145.

Consider `CC(=O)NC(Cc1ccc2ccccc2c1)C(=O)N[C@@H](CCCCNC(=O)c1ccccn1)C(=O)N[C@@H](CCCN=C(N)N)C(=O)NC(C)C(N)=O` (single isomer, unassigned), for which the Activity in test [4] came to 2.3; in the test listed under Rattus norvegicus [8] it was 156; in test [10], 75; in test [11], 8; in test [12] it was 145; in [13] it was 26. In test [9], this compound showed an Activity of 147.

In the case of `CC(=O)NC(Cc1ccc2ccccc2c1)C(=O)N[C@@H](Cc1ccc(Cl)cc1)C(=O)N[C@@H](Cc1cccnc1)C(=O)N[C@@H](CO)C(=O)N[C@@H](Cc1ccc(O)cc1)C(=O)NC(Cc1ccc2ccccc2c1)C(=O)N[C@@H](CC(C)C)C(=O)N[C@@H](CCCN=C(N)N)C(=O)N1CCC[C@H]1C(=O)N[C@H](C)C(N)=O` (stereo in doubt), the AOA is 5 with Rattus norvegicus [14] and 0 in the test on Rattus norvegicus [1]. Moreover, the Activity in test [4] amounted to 3.8; in [5], 8; in test [6], 4; in test [7], 4; in the test listed under Rattus norvegicus [8], 149; in [9], 4.

Turning to `CC(=O)NC(Cc1ccc2ccccc2c1)C(=O)N[C@@H](Cc1ccc(Cl)cc1)C(=O)N[C@@H](CO)C(=O)N[C@@H](Cc1ccc(O)cc1)C(=O)NC(Cc1ccc2ccccc2c1)C(=O)N[C@@H](CC(C)C)C(=O)N[C@@H](CCCN=C(N)N)C(=O)N1CCC[C@H]1C(=O)N[C@H](C)C(N)=O` (stereo in doubt), the AOA in the test on Rattus norvegicus [2] and in the test with Rattus norvegicus [3] was 6 throughout. For the same compound, the Activity worked out at 3.8 in [4]; 39 in [5]; 29 in test [6]; 14 in test [7]; 149 in the test filed under Rattus norvegicus [8]; 6 in [9].

For the compound `CC(=O)NC(Cc1ccc2ccccc2c1)C(=O)N[C@@H](CO)C(=O)N[C@@H](Cc1ccc(O)cc1)C(=O)NC(Cc1ccc2ccccc2c1)C(=O)N[C@@H](CC(C)C)C(=O)N[C@@H](CCCN=C(N)N)C(=O)N1CCC[C@H]1C(=O)N[C@H](C)C(N)=O` (stereo in doubt), the AOA in the test on Rattus norvegicus [2] and in the test with Rattus norvegicus [3] was 6 in each case. Further, the Activity in [4] stood at 5.3; in [6] it was 37; in test [7], 12; in the test listed under Rattus norvegicus [8], 236; in [12], 3; in [9] it was 7.

For `CC(=O)N[C@@H](Cc1ccc2ccccc2c1)C(=O)NC(CCCCNC(=O)c1ccccn1)C(=O)N[C@@H](CCCCNC(=O)c1ccccn1)C(=O)NC(CCCN=C(N)N)C(=O)NC(C)C(N)=O` (stereo in doubt), the Activity in [4] is 2.3; in the test listed under Rattus norvegicus [8] it was 156; in test [10], 142; in test [11], 64; in test [12] it was 158; in test [13], 105. This compound also had an Activity in test [9] of 145.
